Results as given in ChEMBL document CHEMBL3259625 (ACS Med Chem Lett, 2014).

Columns and labels:
Liver microsome [1] = assay: (§1) Half life in human liver microsomes at 1 uM by LC-MS/MS analysis in presence of NADPH; type: ADME; conditions: microsomes, 1 µM
Outline: (§2)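 Microsomal stability was measured in human, rat and mouse liver microsomes, with sunitinib run in parallel as the reference compound.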

[2] = (§3) Half life in rat liver microsomes at 1 uM by LC-MS/MS analysis in presence of NADPH; type: ADME; conditions: liver microsomes; outline: as §2
Liver = assay: (§4) Half life in mouse liver microsomes at 1 uM by LC-MS/MS analysis in presence of NADPH; type: ADME; conditions: microsomes, 1 µM; outline: as §2
Trypanosoma cruzi = assay: Antitrypanosomal activity against trypomastigotes of Trypanosoma cruzi CA-I/72 infected in mouse C2C12 cells after 72 hrs; type: functional, organism-based; conditions: CA-I/72, C2C12, 72 h
Outline: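 EC50 derived from dose–response curves against T. cruzi in infected mouse C2C12 myoblasts.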

Liver microsome [3] = assay: as §3; type: ADME; conditions: microsomes, 1 µM; outline: as §2
Cytochrome P450 1A2 = biological target: T1, Cytochrome P450 1A2 (Homo sapiens, UniProt P05177); assay: (§5) Inhibition of CYP1A2 in human liver microsomes assessed as phenacetin […] to acetaminophen at 1 uM after 10 mins in presence of NADPH; type: ADME; conditions: microsomes, 10 min, 1 µM
T1 sequence (P05177 whole entry): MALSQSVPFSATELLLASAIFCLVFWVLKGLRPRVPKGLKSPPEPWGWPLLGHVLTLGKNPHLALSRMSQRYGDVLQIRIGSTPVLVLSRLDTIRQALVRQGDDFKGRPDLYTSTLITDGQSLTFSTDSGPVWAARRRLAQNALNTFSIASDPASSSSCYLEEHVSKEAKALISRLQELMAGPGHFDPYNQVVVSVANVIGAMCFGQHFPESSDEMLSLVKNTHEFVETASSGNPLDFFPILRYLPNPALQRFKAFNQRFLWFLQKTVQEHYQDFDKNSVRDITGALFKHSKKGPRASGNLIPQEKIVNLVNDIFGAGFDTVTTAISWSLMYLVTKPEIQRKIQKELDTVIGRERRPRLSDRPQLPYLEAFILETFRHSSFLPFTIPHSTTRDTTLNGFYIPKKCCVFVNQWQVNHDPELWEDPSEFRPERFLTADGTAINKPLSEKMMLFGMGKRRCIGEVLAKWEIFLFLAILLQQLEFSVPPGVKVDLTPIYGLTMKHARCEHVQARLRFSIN

Cytochrome P450 2C9 = Cytochrome P450 2C9 (Homo sapiens, UniProt P11712); assay: (§6) Inhibition of CYP2C9 in human liver microsomes assessed as tolbutamide hydroxylation to hydroxytolbutamide at 1 uM after 10 mins in presence of NADPH; type: ADME; conditions: microsomes, 10 min, 1 µM
Cytochrome P450 2D6 = Cytochrome P450 2D6 (Homo sapiens, UniProt P10635); assay: (§7) Inhibition of CYP2D6 in human liver microsomes assessed as bufuralol hydroxylation to 4'-hydroxybufuralol at 1 uM after 10 mins in presence of NADPH; type: ADME; conditions: microsomes, 10 min, 1 µM
Cytochrome P450 3A4 = Cytochrome P450 3A4 (Homo sapiens, UniProt P08684); assay: (§8) Inhibition of CYP3A4 in human liver microsomes assessed as midazolam hydroxylation to 1'-hydroxymidazolam at 1 uM after 10 mins in presence of NADPH; type: ADME; conditions: microsomes, 10 min, 1 µM
[4] = as §1; type: ADME; conditions: liver microsomes; outline: as §2
[5] = as §4; type: ADME; conditions: liver microsomes; outline: as §2
CYP1A2 = biological target: T2, CYP1A2 (Homo sapiens, UniProt P05177); assay: as §5; type: ADME; conditions: liver microsomes, probe phenacetin
T2 sequence (P05177 whole entry): T1 sequence (P05177 whole entry)

CYP2C9 = CYP2C9 (Homo sapiens, UniProt P11712); assay: as §6; type: ADME; conditions: liver microsomes, probe tolbutamide
CYP2D6 = CYP2D6 (Homo sapiens, UniProt P10635); assay: as §7; type: ADME; conditions: liver microsomes, probe bufuralol
CYP3A4 = CYP3A4 (Homo sapiens, UniProt P08684); assay: as §8; type: ADME; conditions: liver microsomes, probe midazolam
Chain of CYP3A4 (P08684 whole entry): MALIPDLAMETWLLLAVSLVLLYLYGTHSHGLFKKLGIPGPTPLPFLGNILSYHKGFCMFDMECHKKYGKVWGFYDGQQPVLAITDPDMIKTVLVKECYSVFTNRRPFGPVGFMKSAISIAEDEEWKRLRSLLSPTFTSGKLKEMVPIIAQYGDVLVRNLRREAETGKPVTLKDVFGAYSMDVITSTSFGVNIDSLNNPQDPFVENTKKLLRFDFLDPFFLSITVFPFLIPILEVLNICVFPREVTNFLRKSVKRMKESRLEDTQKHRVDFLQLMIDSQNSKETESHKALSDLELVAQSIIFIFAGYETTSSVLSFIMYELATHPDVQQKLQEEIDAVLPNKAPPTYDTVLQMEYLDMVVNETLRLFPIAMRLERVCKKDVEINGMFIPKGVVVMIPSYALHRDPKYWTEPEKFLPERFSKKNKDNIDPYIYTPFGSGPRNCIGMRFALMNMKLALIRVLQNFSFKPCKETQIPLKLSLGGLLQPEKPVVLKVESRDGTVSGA

Chain of CYP2C9 (P11712 whole entry): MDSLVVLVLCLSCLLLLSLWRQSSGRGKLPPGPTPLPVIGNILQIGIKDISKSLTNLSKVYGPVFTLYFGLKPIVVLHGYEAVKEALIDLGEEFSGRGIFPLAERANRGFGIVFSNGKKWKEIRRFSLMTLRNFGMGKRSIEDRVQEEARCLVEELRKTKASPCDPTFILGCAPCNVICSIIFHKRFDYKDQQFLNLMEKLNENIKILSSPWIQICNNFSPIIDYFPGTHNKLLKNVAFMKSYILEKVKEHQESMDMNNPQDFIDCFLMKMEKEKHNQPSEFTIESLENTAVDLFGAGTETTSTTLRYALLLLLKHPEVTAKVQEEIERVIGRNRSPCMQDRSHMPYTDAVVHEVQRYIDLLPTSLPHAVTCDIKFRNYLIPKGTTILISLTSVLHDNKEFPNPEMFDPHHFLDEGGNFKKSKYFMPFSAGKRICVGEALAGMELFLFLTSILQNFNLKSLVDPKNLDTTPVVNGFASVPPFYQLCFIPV
Chain of CYP2D6 (P10635 whole entry): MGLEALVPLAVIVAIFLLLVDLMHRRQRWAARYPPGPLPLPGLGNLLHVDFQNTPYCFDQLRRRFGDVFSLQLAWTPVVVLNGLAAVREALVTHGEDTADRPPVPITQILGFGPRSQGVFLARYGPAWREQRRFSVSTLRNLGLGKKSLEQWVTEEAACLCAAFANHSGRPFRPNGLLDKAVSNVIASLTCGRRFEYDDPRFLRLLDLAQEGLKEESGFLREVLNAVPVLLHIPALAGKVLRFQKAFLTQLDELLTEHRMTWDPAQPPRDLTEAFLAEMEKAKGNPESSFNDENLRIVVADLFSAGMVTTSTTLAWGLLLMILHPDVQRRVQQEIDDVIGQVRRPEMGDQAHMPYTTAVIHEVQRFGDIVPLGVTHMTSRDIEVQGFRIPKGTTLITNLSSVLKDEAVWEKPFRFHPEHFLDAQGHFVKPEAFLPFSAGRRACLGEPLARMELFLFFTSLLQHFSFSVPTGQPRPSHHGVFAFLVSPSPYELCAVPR
Chain of Cytochrome P450 2C9 (P11712 whole entry): as the sequence (P11712 whole entry) above
Chain of Cytochrome P450 2D6 (P10635 whole entry): as the sequence (P10635 whole entry) above
Chain of Cytochrome P450 3A4 (P08684 whole entry): as the sequence (P08684 whole entry) above

Question: What does the source list for `O=C(N[C@H](Cc1c[nH]c2ccccc12)C(=O)Nc1ccncc1)c1ccc(-c2cccc(F)c2)cc1F`?
Answer: t1/2 (Liver microsome [1]): 18 min; half-life at 1 µM [2]: 20 min; t1/2 (Liver): 27 min

Question: With `O=C(N[C@H](Cc1c[nH]c2ccccc12)C(=O)Nc1ccncc1)c1ccc(-c2cc(F)ccc2F)cc1F` as the compound, how does the EC50 (Trypanosoma cruzi) read?
Answer: 1.3 nM

Question: What about the t1/2 (Liver microsome [1]) of the same compound?
Answer: 17 min

Question: What about the t1/2 (Liver microsome [3]) of the same compound?
Answer: 17 min

Question: What about the “inhibition (INH)” value (Cytochrome P450 1A2) of the same compound?
Answer: 3%

Question: And the “inhibition (INH)” value (Cytochrome P450 2C9)?
Answer: 92%

Question: And the “inhibition (INH)” value (Cytochrome P450 2D6)?
Answer: 47%

Question: What about the “inhibition (INH)” value (Cytochrome P450 3A4) of the same compound?
Answer: 74%

Question: Which t1/2 (Liver microsome [1]) does the source give for `O=C(N[C@H](Cc1c[nH]c2ccccc12)C(=O)Nc1ccncc1)c1ccc(-c2ccc(F)c(F)c2)cc1F` here?
Answer: 18 min

Question: What about the t1/2 (Liver) of the same compound?
Answer: 39 min

Question: For `O=C(N[C@H](Cc1c[nH]c2ccccc12)C(=O)Nc1ccncc1)c1ccc(-c2ccc(C(F)(F)F)c(F)c2)cc1F`, which EC50 (Trypanosoma cruzi) is on record?
Answer: 2.9 nM

Question: And the half-life at 1 µM [4]?
Answer: 45 min

Question: What about the half-life at 1 µM [2] of the same compound?
Answer: 39 min

Question: What about the half-life at 1 µM [5] of the same compound?
Answer: 69 min

Question: And the inhibition at 10 min, 1 µM (CYP1A2)?
Answer: -4%

Question: What about the inhibition at 10 min, 1 µM (CYP2C9) of the same compound?
Answer: 92%

Question: What about the inhibition at 10 min, 1 µM (CYP2D6) of the same compound?
Answer: 27%

Question: And the inhibition at 10 min, 1 µM (CYP3A4)?
Answer: 24%

Question: What does the source list for `O=C(N[C@H](Cc1c[nH]c2ccccc12)C(=O)Nc1ccncc1)c1ccc(N2CCN(c3cccc(C(F)(F)F)c3)CC2)cc1F`?
Answer: EC50 (Trypanosoma cruzi): 0.47 nM; half-life at 1 µM [4]: 8 min; half-life at 1 µM [2]: 24 min; half-life at 1 µM [5]: 11 min; inhibition at 10 min, 1 µM (CYP1A2): 10%; inhibition at 10 min, 1 µM (CYP2C9): 96%; inhibition at 10 min, 1 µM (CYP2D6): 74%; inhibition at 10 min, 1 µM (CYP3A4): 86%

Question: What does the source list for `O=C(N[C@H](Cc1c[nH]c2ccccc12)C(=O)Nc1ccncc1)c1ccc(-c2ccc(OCc3ccc(F)cc3F)c(F)c2)cc1F`?
Answer: EC50 (Trypanosoma cruzi): 0.6 nM; half-life at 1 µM [4]: 25 min; half-life at 1 µM [2]: 30 min; half-life at 1 µM [5]: 34 min; inhibition at 10 min, 1 µM (CYP1A2): -9%; inhibition at 10 min, 1 µM (CYP2C9): 84%; inhibition at 10 min, 1 µM (CYP2D6): 21%; inhibition at 10 min, 1 µM (CYP3A4): 38%

Question: What does the source list for `O=C(N[C@H](Cc1c[nH]c2ccccc12)C(=O)Nc1ccncc1)c1ccc(-c2ccc(OCc3ccc(F)cc3)c(C(F)(F)F)c2)cc1F`?
Answer: EC50 (Trypanosoma cruzi): 9.2 nM; half-life at 1 µM [4]: 29 min; half-life at 1 µM [2]: 53 min; half-life at 1 µM [5]: 51 min; inhibition at 10 min, 1 µM (CYP1A2): -26%; inhibition at 10 min, 1 µM (CYP2C9): 41%; inhibition at 10 min, 1 µM (CYP2D6): -17%; inhibition at 10 min, 1 µM (CYP3A4): 15%
